Reference: ChEMBL document CHEMBL1806437, “Design, synthesis and antileishmanial in vitro activity of new series of chalcones-like compounds: a molecular hybridization approach” (Bioorg Med Chem, 2011)
Each block holds one compound with its values, some of them ahead of it.

Legend:
Leishmania chagasi = assay: Antileishmanial activity against Leishmania chagasi MCAN/BR/99/JP15 promastigotes after 72 hrs by cell counting using Neubauer chamber; format: functional, organism-based; conditions: MCAN/BR/99/JP15, 72 h
Method in brief: (§1)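 Log-phase promastigotes seeded at 1 × 10⁶ parasites/mL in Schneider's Drosophila medium with 20% FBS, streptomycin and penicillin (100 U/mL), 26 °C, with or without a range of compound concentrations; Glucantime and amphotericin B as reference controls. At 72 h cells fixed in citric acid/NaCl/formalin isotonic solution and counted microscopically; IC50/72 h by probit regression.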

Leishmania amazonensis = assay: Antileishmanial activity against Leishmania amazonensis MHOM/IFLA/BR/67/PH8 promastigotes after 72 hrs by cell counting using Neubauer chamber; format: functional, organism-based; conditions: MHOM/IFLA/BR/67/PH8, 72 h; method in brief: as §1

Compound: C=C(C(=O)Oc1ccccc1C(=O)OC)C(O)c1cccnc1 (configuration not stated)
IC50 (Leishmania chagasi): 38.7 µM
IC50 (Leishmania amazonensis): 31.2 µM

Compound: C=C(CCC(=O)Oc1ccccc1C(=O)OC)C(=O)Oc1ccccc1C(=O)OC
IC50 (Leishmania chagasi): 49.1 µM
IC50 (Leishmania amazonensis): 22.4 µM

Compound: C[C@@H]1[C@H](O)[C@@H](C)/C=C/C=C/C=C/C=C/C=C/C=C/C=C/[C@H](O[C@@H]2O[C@H](C)[C@@H](O)[C@H](N)[C@@H]2O)C[C@@H]2O[C@](O)(C[C@@H](O)C[C@@H](O)[C@H](O)CC[C@@H](O)C[C@@H](O)CC(=O)O[C@H]1C)C[C@H](O)[C@H]2C(=O)O [AMPHOTERICIN B]
IC50 (Leishmania chagasi): 0.69 µM
IC50 (Leishmania amazonensis): 0.12 µM

Compound: C=CC(=O)Oc1ccccc1C(=O)OC [METHYL SALICYLATE ACRYLIC ESTER]
IC50 (Leishmania chagasi): 119 µM
IC50 (Leishmania amazonensis): 108 µM

Compound: COC(=O)c1ccccc1O [METHYL SALICYLATE]
IC50 (Leishmania chagasi): 261 µM
IC50 (Leishmania amazonensis): 228 µM

Continued, values first:

IC50 (Leishmania chagasi): 10.1 µM
IC50 (Leishmania amazonensis): 7.65 µM
Compound: C=C(C(=O)Oc1ccccc1C(=O)OC)C(O)c1ccccc1[N+](=O)[O-] (configuration not stated)

IC50 (Leishmania chagasi): 40.6 µM
IC50 (Leishmania amazonensis): 22.9 µM
Compound: C=C(C(=O)Oc1ccccc1C(=O)OC)C(O)c1cccc([N+](=O)[O-])c1 (configuration not stated)

IC50 (Leishmania chagasi): 57.3 µM
IC50 (Leishmania amazonensis): 11.3 µM
Compound: C=C(C(=O)Oc1ccccc1C(=O)OC)C(O)c1ccc([N+](=O)[O-])cc1 (configuration not stated)

IC50 (Leishmania chagasi): 33.4 µM
IC50 (Leishmania amazonensis): 23.8 µM
Compound: C=C(C(=O)Oc1ccccc1C(=O)OC)C(O)c1ccncc1 (configuration not stated)

IC50 (Leishmania chagasi): 43 µM
IC50 (Leishmania amazonensis): 22 µM
Compound: C=C(C(=O)Oc1ccccc1C(=O)OC)C(O)c1ccc(Br)cc1 (configuration not stated)

IC50 (Leishmania chagasi): 41.4 µM
IC50 (Leishmania amazonensis): 9 µM
Compound: C=C(C(=O)Oc1ccccc1C(=O)OC)C(O)c1ccc2ccccc2c1 (configuration not stated)
